The source made the active and inactive calls. No cut-off for these calls is given here.
What was measured:
[1] = system: Rattus norvegicus; assay: Locomotor activity in normal rat at 12.5 umol/kg expressed as percent of control; format: functional
Outline: (§1)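 Untreated rats were given the test drug sc. Locomotor activity was recorded with motility meters and expressed as percent of controls, with significance by Student's t test (p < 0.05).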

[2] = system: Rattus norvegicus; assay: DOPA accumulation in normal rat striatal region at 12.5 umol/kg expressed as percent of control; format: functional
[3] = system: Rattus norvegicus; assay: DOPA accumulation in reserpine-pretreated rat striatal region after subcutaneous administration of 50 umol/kg; Inactive; format: functional, organism-based
[4] = system: Rattus norvegicus; assay: DOPA accumulation in normal rat limbic region at 12.5 umol/kg expressed as percent of control; format: functional, Limbic system
[5] = target: T1, D(2) dopamine receptor (Rattus norvegicus, UniProt P61169); assay: In vitro inhibition of [3H]spiperone binding to Dopamine receptor D2 in rat striatal membranes; format: cell membranes, Membrane
[6] = system: Rattus norvegicus; assay: DOPA accumulation in normal rat cortex at 12.5 umol/kg expressed as percent of control; Inactive; format: functional, organism-based
[7] = system: Rattus norvegicus; assay: DOPA accumulation in reserpine-pretreated rat cortex after subcutaneous administration of 50 umol/kg; Inactive; format: functional, organism-based
[8] = system: Rattus norvegicus; assay: Locomotor activity in normal rat at 25 umol/kg expressed as percent of control; format: functional; outline: as §1
[9] = system: Rattus norvegicus; assay: Locomotor activity in reserpine-pretreated ratat the dose of 50 umol/kg; Accumulation counts/30 min; format: functional
[10] = system: Rattus norvegicus; assay: DOPA accumulation in reserpine-pretreated rat limbic region after subcutaneous administration of 50 umol/kg; Inactive; format: functional, organism-based; conditions: Limbic system
[11] = system: Rattus norvegicus; assay: Locomotor activity in normal rat at 3.1 umol/kg expressed as percent of control; format: functional; outline: as §1
[12] = target: T1, D(2) dopamine receptor; assay: In vitro inhibition of [3H]N-0437 binding to Dopamine receptor D2 in rat striatal membranes; format: cell membranes, Membrane
[13] = system: Rattus norvegicus; assay: DOPA accumulation in normal rat cortex at 100 umol/kg expressed as percent of control; format: functional
[14] = system: Rattus norvegicus; assay: Locomotor activity in normal rat at 100 umol/kg expressed as percent of control; format: functional; outline: as §1
[15] = system: Rattus norvegicus; assay: DOPA accumulation in normal rat limbic region at 100 umol/kg expressed as percent of control; format: functional, Limbic system
[16] = system: Rattus norvegicus; assay: Locomotor activity in reserpine-pretreated rat at the dose of 100 umol/kg; Accumulation counts/30 min; format: functional
[17] = system: Rattus norvegicus; assay: DOPA accumulation in normal rat striatal region at 100 umol/kg expressed as percent of control; format: functional
[18] = system: Rattus norvegicus; assay: DOPA accumulation in normal rat cortex at 50 umol/kg expressed as percent of control; format: functional
[19] = system: Rattus norvegicus; assay: DOPA accumulation in reserpine-pretreated rat limbic region after subcutaneous administration of 50 umol/kg; Range is 0.44-3.5; format: functional; conditions: Limbic system, sc
[20] = system: Rattus norvegicus; assay: DOPA accumulation in normal rat striatal region at 50 umol/kg expressed as percent of control; Inactive; format: functional, organism-based
[21] = system: Rattus norvegicus; assay: Locomotor activity in reserpine-pretreated rat at the dose of 50 umol/kg; Accumulation counts/30 min; format: functional
[22] = system: Rattus norvegicus; assay: Locomotor activity in normal rat at 50 umol/kg expressed as percent of control; format: functional; outline: as §1
[23] = system: Rattus norvegicus; assay: DOPA accumulation in normal rat limbic region at 50 umol/kg expressed as percent of control; Inactive; format: functional, organism-based; conditions: Limbic system
[24] = system: Rattus norvegicus; assay: DOPA accumulation in normal rat striatal region at 0.8 umol/kg expressed as percent of control; format: functional
[25] = system: Rattus norvegicus; assay: Locomotor activity in normal rat at 213 umol/kg expressed as percent of control; format: functional
[26] = system: Rattus norvegicus; assay: Locomotor activity in reserpine-pretreated ratat the dose of 13 umol/kg; Accumulation counts/30 min; format: functional
[27] = system: Rattus norvegicus; assay: DOPA accumulation in normal rat striatal region at 27 umol/kg expressed as percent of control; format: functional
[28] = system: Rattus norvegicus; assay: DOPA accumulation in reserpine-pretreated rat cortex after subcutaneous administration; Inactive; format: functional, organism-based
[29] = system: Rattus norvegicus; assay: DOPA accumulation in reserpine-pretreated rat striatal region after subcutaneous administration; format: functional; conditions: sc
[30] = system: Rattus norvegicus; assay: DOPA accumulation in normal rat cortex at 0.8 umol/kg expressed as percent of control; Inactive; format: functional, organism-based
[31] = system: Rattus norvegicus; assay: DOPA accumulation in normal rat cortex at 27 umol/kg expressed as percent of control; Inactive; format: functional, organism-based
[32] = system: Rattus norvegicus; assay: DOPA accumulation in reserpine-pretreated rat limbic region after subcutaneous administration; format: functional; conditions: Limbic system, sc
[33] = system: Rattus norvegicus; assay: Locomotor activity in normal rat at 1.6 umol/kg expressed as percent of control; format: functional
[34] = system: Rattus norvegicus; assay: DOPA accumulation in normal rat limbic region at 0.8 umol/kg expressed as percent of control; format: functional, Limbic system
[35] = system: Rattus norvegicus; assay: DOPA accumulation in normal rat limbic region at 27 umol/kg expressed as percent of control; format: functional, Limbic system
[36] = system: Rattus norvegicus; assay: DOPA accumulation in normal rat limbic region at 213 umol/kg expressed as percent of control; format: functional, Limbic system
[37] = system: Rattus norvegicus; assay: Locomotor activity in reserpine-pretreated ratat the dose of 213 umol/kg; Accumulation counts/30 min; format: functional
[38] = system: Rattus norvegicus; assay: Locomotor activity in normal rat at 0.8 umol/kg expressed as percent of control; format: functional
[39] = system: Rattus norvegicus; assay: DOPA accumulation in normal rat cortex at 213 umol/kg expressed as percent of control; Inactive; format: functional, organism-based
[40] = system: Rattus norvegicus; assay: DOPA accumulation in normal rat limbic region at 50 umol/kg expressed as percent of control; format: functional, Limbic system
[41] = system: Rattus norvegicus; assay: DOPA accumulation in reserpine-pretreated rat striatal region after subcutaneous administration of 50 umol/kg; Range is 1.7-4; format: functional; conditions: sc
[42] = system: Rattus norvegicus; assay: DOPA accumulation in normal rat cortex at of 50 umol/kg expressed as percent of control; format: functional
[43] = system: Rattus norvegicus; assay: DOPA accumulation in reserpine-pretreated rat limbic region after subcutaneous administration of 50 umol/kg; Range is 1.1-6.5; format: functional; conditions: Limbic system, sc
[44] = system: Rattus norvegicus; assay: DOPA accumulation in normal rat striatal region at of 50 umol/kg expressed as percent of control; format: functional
[45] = system: Rattus norvegicus; assay: DOPA accumulation in normal rat cortex at 50 umol/kg expressed as percent of control; Inactive; format: functional, organism-based
[46] = system: Rattus norvegicus; assay: DOPA accumulation in normal rat striatal region at 50 umol/kg expressed as percent of control; format: functional

T1 sequence (P61169 whole entry): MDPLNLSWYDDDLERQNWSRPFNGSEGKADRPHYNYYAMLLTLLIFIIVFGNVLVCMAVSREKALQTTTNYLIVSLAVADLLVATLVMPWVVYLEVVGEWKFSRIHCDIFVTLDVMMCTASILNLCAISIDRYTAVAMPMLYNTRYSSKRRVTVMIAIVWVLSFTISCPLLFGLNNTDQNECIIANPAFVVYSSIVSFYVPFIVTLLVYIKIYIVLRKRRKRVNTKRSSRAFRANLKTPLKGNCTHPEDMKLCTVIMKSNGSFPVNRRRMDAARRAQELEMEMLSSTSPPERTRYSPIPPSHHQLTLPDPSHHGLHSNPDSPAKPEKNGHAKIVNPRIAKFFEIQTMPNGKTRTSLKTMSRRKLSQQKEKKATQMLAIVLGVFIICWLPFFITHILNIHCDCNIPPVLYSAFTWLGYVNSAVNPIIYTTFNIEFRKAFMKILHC

Oc1cccc(C2=CCCN3CCCCC23)c1 (configuration not stated)
Control [1]: 45%
Control [2]: 200%
ED50 [3]: inactive
Control [4]: 165%
IC50 [5]: 5.3 µM
Control [6]: inactive
ED50 [7]: inactive
Control [8]: 51%
Locomotor activity [9]: 8
ED50 [10]: inactive
Control [11]: 82%
IC50 [12]: 0.32 µM

O=C(O)C(=O)O.Oc1cccc(C2CCC3CCCCN3C2)c1 (configuration not stated)
Control [13]: 62%
Control [14]: 220%
IC50 [5]: 40 µM
Control [15]: 69%
Locomotor activity [16]: 262
Control [17]: 56%
IC50 [12]: 7.9 µM

Oc1cccc(C2CCCN3CCCC23)c1 (racemic)
Control [18]: 57%
ED50 [19]: 0.44 µmol/kg
Control [20]: inactive
IC50 [5]: 3.8 µM
ED50 [7]: inactive
Locomotor activity [21]: 13
Control [22]: 48%
Control [23]: inactive
IC50 [12]: 0.075 µM

Oc1cccc(C2CCCN3CCCCC23)c1 (configuration not stated)
Control [13]: 48%
Control [14]: 142%
IC50 [5]: 13 µM
Locomotor activity [9]: 14
Control [15]: 61%
Control [17]: 54%
IC50 [12]: 0.58 µM

CCCN1CCC[C@H](c2cccc(O)c2)C1
Control [24]: 81%
Control [25]: 230%
Locomotor activity [26]: 78
Control [27]: 45%
ED50 [28]: inactive
ED50 [29]: 1.3 µmol/kg
Control [30]: inactive
Control [31]: inactive
ED50 [32]: 1 µmol/kg
Control [33]: 75%
Control [34]: 86%
Control [35]: 40%

CCCN1CCC[C@@H](c2cccc(O)c2)C1 [PRECLAMOL]
Control [36]: 95%
Control [25]: 40%
Locomotor activity [37]: 12
Control [27]: 147%
ED50 [28]: inactive
ED50 [29]: 1.7 µmol/kg
Control [38]: 74%
Control [39]: inactive
Control [31]: inactive
ED50 [32]: 0.8 µmol/kg

Oc1cccc([C@H]2CCCN3CCCC23)c1 (some centres not stated)
Control [1]: 42%
Control [40]: 46%
ED50 [41]: 1.7 µmol/kg
Control [42]: 37%
IC50 [5]: 4.9 µM
Locomotor activity [21]: 25
ED50 [43]: 1.1 µmol/kg
Control [22]: 83%
Control [44]: 46%
IC50 [12]: 0.045 µM

CCCN(CCc1ccsc1)C1CCc2c(O)cccc2C1 (configuration not stated)
IC50 [5]: 0.0088 µM
IC50 [12]: 0.00062 µM

Oc1cccc([C@@H]2CCCN3CCCC23)c1 (some centres not stated)
Control [40]: 153%
IC50 [5]: 6.5 µM
Control [45]: inactive
Locomotor activity [21]: 21
Control [46]: 245%
Control [22]: 72%
Control [11]: 135%
IC50 [12]: 0.17 µM
